Source: the EternaBench riboswitch data

Test system: MS2 coat protein
Experiment: apparent Kd, MS2 coat protein; higher = weaker binding; RNA-MaP array; FMN 200 µM where present
How it was run: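 SNAP-549-labelled MS2 coat protein, doubled from 0.7 or 1.5 nM to 3 µM, was titrated over designs transcribed by stalled E. coli RNA polymerase on Illumina sequencing-chip clusters. Titrations were run without and then with constant ligand in 100 mM Tris-HCl pH 7.5, 80 mM KCl, 4 mM MgCl2, BSA, DTT, yeast tRNA and Tween-20. The apparent Kd is the median of filtered per-cluster fits to green signal normalised to red-channel RNA signal and control-cluster median Fmax.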

[1] = designed as: OFF switch for flavin mononucleotide, no ligand
[2] = ligand present: flavin mononucleotide, designed as: OFF switch for flavin mononucleotide
[3] = designed as: ON switch for flavin mononucleotide, no ligand
[4] = ligand present: flavin mononucleotide, designed as: ON switch for flavin mononucleotide

Sequence	apparent Kd [1]	apparent Kd [2]	apparent Kd [3]	apparent Kd [4]
GAUAAACAUGAGGAUCACCCAUGUGAGGAUAUGCGUACGUUGUCCGUAGGCGACGUGCGCAGAAGGCGCAAGGU	99.4 nM	216 nM	–	–
UUAUACGUUGAGGAUAUGCGAUUUAGUAUAGUUGUAGAAGGCGAUACAUGAGGAUCACCCAUGUUUAUGGGCAU	328 nM	257 nM	–	–
AGCUGUGGCCGAGGAUAUACAUCCUUUAUAAAACCGAAAUAUAAUCGGACAUGAGGAUCACCCAUGUAGAAGGCGGUCUCAGCA	51.4 nM	702 nM	–	–
UGACGGAGCAGAGGAUAUUACAUGAGGAUCACCCAUGUAUGAACCAAUAGCUGGAAACAGCAAUGUAAGAAGGCUGCUCCGACA	11.6 nM	147 nM	–	–
GAAGCACGCAUUAACAUGAGGAUCACCCAUGUGAAAACACGUGAGGAUAUGGAUCUGAAGAAGAUCCAGAAGGCACCGUGCUAA	–	–	5.44 nM	4.78 nM
UUUGACAGCUAGAGUUGUUAAGUACAUGAGGAUCACCCAUGUCAGGAUAUCCUUCCGCAAUGCGAGGAGAAGGGACAGGGUCCC	104 nM	232 nM	–	–
CUGGUUGUCGAGGAUAUGUCCCGGCUCGCUGUCGCAGAAGGCGACACAUGAGGAUCACCCAUGUCGGUUCGCGU	34.6 nM	30.5 nM	–	–
AGUUAAUAUCGAGGAUAUCCUCUGAAACAUGAGGAUCACCCAUGUAGAAUGGGAGAAGGCGAUAUUAACAGCAUGUUACAUGCA	–	–	111 nM	48.6 nM
GCCUCAGAAUUAAUUGUGAGAAGCAGAAGGCUAUAUCUCAUGUUAAACAUGAGGAUCACCCAUGUAGAGGAUAUGCUAUUACAG	58.9 nM	282 nM	–	–
UAUGUGUCAGGAUAUUGUUAAUUUAGUUGUUUGUAUUAGUUCGAGAAGGGACAUGAGGAUCACCCAUGUUGUUU	31.9 nM	–	–	–
GGUCACGUAGGAUAUACCUGGGCCUCUGAAUUCGGCAAUUUACAUGAGGAUCACCCAUGUAGAAGGACGAUGGC	120 nM	97.6 nM	–	–
GCCUAGCUAGGAUAUACCCAGGGUUUGUUCUCUAACGACACACAUGAGGAUCACCCAUGUAGAAGGAGCCGGGA	47.2 nM	41.4 nM	–	–
AUAUUAUUGAUCCAUUUUUUCAACAUGAGGAUCACCCAUGUGCAGGAUAUCGUGUGUUUUAUCAACGAGAAGGGCAAAUUCAUU	94.2 nM	215 nM	–	–
GCAAACAUGAGGAUCACCCAUGUCGGCUAUAAGUCCGCUCACAGAAGGGAUACGCCGGCAGGUGAUCAGGAUAUGUGGGCGCGC	–	–	239 nM	16.5 nM
UGACAUAUAUAGAAGGGUAGUAGGGUUUUACAUGAGGAUCACCCAUGUAUUAUAGGAUAUGUGUAAAGUUAUUAUUAAAGUAAA	22.5 nM	17.2 nM	–	–
UGUUGUAUUACAGGAUAUCUAUGAUUUUUGUUUAGAGAAGGGUAUUCACAUGAGGAUCACCCAUGUAUAUACGAGGAAGUUGUG	–	–	60.3 nM	74.7 nM
ACGACGAAAAUCGAACGAUGUAGCAGAAGGACAUGAGGAUCACCCAUGUAAAAUGUAACAGCCAUGUAGGAUAUGCUACAUCGA	40.9 nM	272 nM	–	–
UUGGACGUCGUAGGAUAUGUAGGAUAUUCCUACAUGAGGAUCACCCAUGUUGACAUGGCAGAAGGACAGAAGGACGAUGUCCAU	–	–	938 nM	129 nM
GCUGACGAUGUAGGAUAUCAGUAUAAUAAAUACUGAGAAGGACAUGAGGAUCACCCAUGUACUCAACGUCAGCAGAGGAAACUC	17.8 nM	22.5 nM	–	–
UAAUGACAUGUAGGAUAUCGAGGCCUAUGGCCUCGAGAAGGACAUGAGGAUCACCCAUGUAUUCCGAAUGAAUCAAAUAAUAAA	15.6 nM	30.8 nM	–	–
UUGGCAACGUAGAAGGGUGACAUGAGGAUCACCCAUGUGCCGAUAUUUCUCGAGAUAUGUCGGCCACAGGAUAUACGUGCCAUC	–	–	32.3 nM	57.9 nM
AGUGGUGGAGGAUAUACAUGAGGAUCACCCAUGUAAAUCACACAUGUGGUCAAAGCAUGUAGAAGGCCACUACA	99.6 nM	109 nM	–	–
UGCUGGCGAGGAUAUGCUCGGGUUGCUUGUCGCGCGGUUGCACAUGAGGAUCACCCAUGUAGAAGGUGUCUGUG	311 nM	438 nM	–	–
UGUCGGAGCAGAGGAUAUUACAUGAGGAUCACCCAUGUAUGAACCAAUAGCUGGAAACAGCAAUGUAAGAAGGCUGCGCCGACA	12.5 nM	153 nM	–	–
UACCCUUGUGAGAAGGCGCCGCAGAUUUUACGGCGAGGAUAUCACAUGAGGAUCACCCAUGUUCCUGAGCCUACAAGUGUGGGC	338 nM	313 nM	–	–
CUGAGGAAAGGAUAUACAUCAAACUCCUCAUCCUCGAAAGAACAUGAGGAUCACCCAUGUAGAAGGUUCGCGGU	37.2 nM	29.8 nM	–	–
AAUUACAUGUAGAAGGUACUUAAUUAAGUGUUGUAAGGAUAUACCAAUUUAUUAGAUUUAAAGAUACAUGAGGAUCACCCAUGU	–	–	12.1 nM	9.76 nM
AAUUAAUUGUAGAAGGUACUUAAUUAUGAUAUGUAAGGAUAUACGAUAUUAUUACGACAUGUAUGACAUGAGGAUCACCCAUGU	–	–	12.4 nM	9.23 nM

Sequence	apparent Kd [1]	apparent Kd [2]	apparent Kd [3]	apparent Kd [4]
UUUUGGCAUGUAGGAUAUGGGUCCGAUUAGGAUUUAGAAGGACAUGAGGAUCACCCAUGUGCAUUUAAUUGGUCUUUUUUUUUU	102 nM	133 nM	–	–
GGGUACAUCGGAGGAUAUCAAGUAAAUACAUGAGGAUCACCCAUGUCGAUGGAGACAUCGGAGAUUGAGAAGGCCGAUGUACCG	–	–	6 nM	5.42 nM
CUUUUGGCAGGAUAUGCUUUUUUUGACAUGAGGAUCACCCAUGUGAUGCAUUUUGGGUUUGCAGAAGGGCCUGAGU	63.5 nM	87.5 nM	–	–
AGAAAGUCAGGAUAUCGAAGGUAGUGGAGAGGAGUGUGGUACGAGAAGGGACAUGAGGAUCACCCAUGUAGGAG	34.1 nM	31.4 nM	–	–
AAAACAUGAGGAUCACCCAUGUAAAGAUCGGUUAAUAGAAGUGAGGAUAUGCUUAAUAUAAGGUAGCAGAAGGCACUGGGUACA	–	–	23.3 nM	25.7 nM
UUCUUACAUGAGGAUCACCCAUGUGUUGUCGUGGGAGGAUAUCCUUGUUCGGUGGCGUUGGGAGAAGGCCUAUGUU	–	–	39.3 nM	73.2 nM
CUUUGCGUUAGAGGAUAUAUUGUGUGUUACACAAUAGAAGGCUAAACAAACAUGAGGAUCACCCAUGUUGUCCAUGUCGUCGGC	–	–	16.8 nM	21 nM
GGCUGGUGACAGCAUCCAUCAAAACAUGAGGAUCACCCAUGUAGAAGGCUGUACGGUUACCGUACAGAGGAUAUACAAUGAUGA	14.5 nM	24.2 nM	–	–
AAUAAACAUGAGGAUCACCCAUGUCAGGAUAUGCGUCUAUCCUUAUUGCAUAGAUACGGCAGAAGGGACUAAUG	31.9 nM	56.9 nM	–	–
GUGUACGGAGGAUAUAUGUGGGCAGGCUGACCUGCAGCUUCACAUGAGGAUCACCCAUGUAGAAGGCUGUACAC	22.7 nM	114 nM	–	–
CAUUAAUUCAUUAUAGUAAUUUUACAGGAUAUGUAACAUGAGGAUCACCCAUGUAUUCUUGGUUAACAGAAGGGUAUUACUUGU	19.3 nM	29.7 nM	–	–
UUAUUAUAUGUAGGAUAUGUAUAUUAUUAUUGUGCAGAAGGACAUGAGGAUCACCCAUGUAUAUUAUUAUUAUAUAUUAUAUAU	21.4 nM	17.1 nM	–	–
UGAGCAUGAGGAUAUACAAGGCGUGCGUGAGCACGAGGUUUACAUGAGGAUCACCCAUGUAGAAGGCAUGUUCU	19.1 nM	39.8 nM	–	–
GGACGUCACAUUUACAUGAGGAUCACCCAUGUCUCUUGACAUGAGGAUAUGUAUACUAAUUGUAUACAGAAGGCAUGGACGUCC	–	–	1010 nM	168 nM
UUGUUACAUGAGGAUCACCCAUGUGAGGAUAUGGCCCGCCCGGCGUGAGCUGGUUUUGUCAGAAGGCGCGUGGG	111 nM	159 nM	–	–
ACUCGAUUUUUGGGUAUACUAUAUGAGGAUAUCAUACAUCUAUACAUGAGGAUCACCCAUGUGACUGAGAAGGCAUAUAUAAUA	–	–	18.8 nM	9.15 nM
GAUUUACAUGAGGAUCACCCAUGUGAGGAUAUUGGGCUAGCAGAGUGAAUUCGCUGUCCAAGAAGGUACUGGAA	32.6 nM	32.5 nM	–	–
AAAUAGCUAGAGGAUAUCGGAUAGGAUUUACUACGAGAAGGUUAGACAUGAGGAUCACCCAUGUUCUGUUGGGA	41.5 nM	39.2 nM	–	–
GUAAAACAUGAGGAUCACCCAUGUCAACAAAGUCGAGGAUAUGGGCAAAUAAAAUAAGAACCAGAAGGCGAAUAAG	–	–	161 nM	42.6 nM
CCGUCAAUCGAGAAGGGCCUAUGUGCUACACCGGCAGGAUAUCGACAUGAGGAUCACCCAUGUUGGCGAUCCUUUUUGGCGGAC	135 nM	36.5 nM	–	–
AUUGUAGUUGUGAGGAUAUCGUUGAUUUUUUGAAACGAGAAGGCACAUGAGGAUCACCCAUGUAAGUUGUAGGU	80.6 nM	315 nM	–	–
AAGAGCGAUUCUCCCUUCCUACAUGAGGAUCACCCAUGUACGAGAAGGCGCCGUGUAUACCACGGUGAGGAUAUCGUACGUUAC	5.23 nM	10.3 nM	–	–
GUUAAACAUGAGGAUCACCCAUGUAAGGAUAUGCUGCGGUCGCGAUGAAGUGACUGCAGCAGAAGGUACAAUUG	109 nM	75.9 nM	–	–
GGCUCCGCUCGAGGAUAUAGCUGCAUGUAGUGUCCUGAGGCACAUGAGGAUCACCCAUGUGUAGGCUAGAAGGCGACGGACGCU	76.1 nM	138 nM	–	–
UCCUACAUCGGAGGAUAUCAUGUGUAAACAUGAGGAUCACCCAUGUCGUACGAUAGUACGGAGAUUGAGAAGGCCGAUGUAGGU	–	–	93.9 nM	17.3 nM
AGUAUACAUGAGGAUCACCCAUGUCAGUAACUGACAGGAUAUGCGUUGCAUCACUGUAAUGCAGAAGGGUCUUGUA	–	–	507 nM	115 nM
UGGUACAUGGGAGGAUAUCAUGUACUUACAUGAGGAUCACCCAUGUCGAUGGAGACAUCGGAGAUUGAGAAGGCCCAUGUACCU	–	–	1220 nM	42.2 nM
